From the EternaBench riboswitch data

Test system: MS2 coat protein
Assay: apparent Kd, MS2 coat protein; higher = weaker binding; RNA-MaP array; FMN 200 µM where present
In short: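 On Illumina sequencing-chip clusters, designs were transcribed by stalled E. coli RNA polymerase and titrated with SNAP-549-labelled MS2 coat protein (0.7 or 1.5 nM, doubling to 3 µM), without and then with constant ligand, in 100 mM Tris-HCl pH 7.5, 80 mM KCl, 4 mM MgCl2, BSA, DTT, yeast tRNA and Tween-20. Apparent Kd is the median of filtered per-cluster curve fits to green signal normalised to red-channel RNA signal and control-cluster median Fmax.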

[1] = designed as: ON switch for flavin mononucleotide, no ligand
[2] = ligand present: flavin mononucleotide, designed as: ON switch for flavin mononucleotide
[3] = designed as: OFF switch for flavin mononucleotide, no ligand
[4] = ligand present: flavin mononucleotide, designed as: OFF switch for flavin mononucleotide

Row | Sequence | apparent Kd [1] [nM] | apparent Kd [2] [nM] | apparent Kd [3] [nM] | apparent Kd [4] [nM]
1 | GCCAUCGCAUGAGGAUAUGCUCCCGUUUCGGGAGCAGAAGGCAUGUCAUAAGACAUGAGGAUCACCCAUGUGGUUAAGAUGGCA | 335 | 12.4 |  | 
2 | UGGAUGUAGGAGAAGGAGGACUUCAUGAGGAUCACCCAUGUGUUAGGACUUAGGAUAUUUGACGACAUGAGGAUCACCCAUGUG | 63.6 | 58.4 |  | 
3 | ACAUGAUCAGGAUAUACAUGAGGAUCACCCAUGUAUUUCAAAAAGGGACUUUCUUUAUGUAGAAGGGAUCUUGU |  |  | 15.8 | 43.1
4 | GUAAAACAUGAGGAUCACCCAUGUCAACAAAGUCGAGGAUAUGGGCAAAUAAAAUAAGAACCAGAAGGCGAAUAAG | 161 | 42.6 |  | 
5 | AUAAAUCAUGUAGGAUAUGCGUGGCGAAGCUAUGCAGAAGGACAUGAGGAUCACCCAUGUCUUUCCGUCUGCGUACAGACGGAA |  |  | 33.4 | 311
6 | AACUCGUCAGGAUAUGCGCGCAGUUACUACGCUUCGCAAUUGCAGAAGGGACAUGAGGAUCACCCAUGUAGGUC |  |  | 46.9 | 48
7 | GGGUACAUCGGAGGAUAUCAAGUAAAUACAUGAGGAUCACCCAUGUCGAUGGAGACAUCGGAGAUUGAGAAGGCCGAUGUACCG | 6 | 5.42 |  | 
8 | UUCUUACAUGAGGAUCACCCAUGUCAGGAUAUCUCCACACUGCGCUUGCGCAGUGUAUAGAGAAGGGACAGGCU |  |  | 49.4 | 47.5
9 | UAUUGAGCAGGAUAUUAACGGGUUUACAUGAGGAUCACCCAUGUGGUCCCGUGUUAGCUAUAAGAAGGGCUGAUGA |  |  | 35.5 | 120
10 | CGAUCACAUGUCAGGAUAUGCGAGCUUGUAUCGCCGUAGAAGGGACAUGAGGAUCACCCAUGUCCGAUCAUUCG |  |  | 28.3 | 52.1
11 | GUCAGCUCGUGAGGAUAUACAACACUGCUUCGGCAGUGUAUUAAGACCACAUGAGGAUCACCCAUGUAGAAGGCACGAGCUGAU |  |  | 5.18 | 14.3
12 | CGAUAAUAUAGUUAUCCGUAACGGACAUGAGGAUCACCCAUGUAGGAUAUGUUACUCAACGAGUAACAGAAGGACAUGAGUCUU |  |  | 14.8 | 109
13 | AUGCCAAAAGGAGGAUAUGGAGCCUUAUUGGCUCCAGAAGGCUUGACAUGAGGAUCACCCAUGUGGCAGUGGUCUAAUGACCAC | 18.5 | 15.1 |  | 
14 | AUUGUAGUUGUGAGGAUAUCGUUGAUUUUUUGAAACGAGAAGGCACAUGAGGAUCACCCAUGUAAGUUGUAGGU |  |  | 80.6 | 315
15 | GUGCUGCAGCUGUGCACGAGACAUGAGGAUCACCCAUGUGACAGAAGGGACUUGUUAAAGGUAGGUCAGGAUAUGUCUUAAAAG | 107 | 37.3 |  | 
16 | CGCAAACAUGAGGAUCACCCAUGUCAAUGUGAUCAAGGAUAUGGGUUCCGAAAUGGAACACCAGAAGGUGAGUAAU | 142 | 37.3 |  | 
17 | UGUGUCUGUAGAGGAUAUCCGAGCGUUCGGCGAGGAGAAGGCUGCAACACAUGAGGAUCACCCAUGUAGGUUGUGUCUCCCUAC |  |  | 10.9 | 32.2
18 | AGAUCAACCACAGGAUAUGGCUAGCAUAGCUAGCCAGAAGGGUGGUCGUAUCCAUGUAAAUACAUGAGGAUCACCCAUGUAUCC | 220 | 119 |  | 
19 | GGUGCCAUGUAGAAGGCAGAUCUGAUUCAGAUCUGAGGAUAUACAUGAGGAUCACCCAUGUAAAGGCACCGCACGAGAGUGCAA |  |  | 6.51 | 8.81
20 | AGGAGGUCAGGAUAUGCUGCUCGUCACUUGCGUGAUGAGUAGCAGAAGGGACAUGAGGAUCACCCAUGUAAAUA |  |  | 48.7 | 86.7
21 | UUUUAACAUGAGGAUCACCCAUGUGAGGAUAUCGAAAUUUAUAUUAAUAUUUAUAUUUCGAGAAGGCACAUUUU |  |  | 204 | 191
22 | GUCGUGUUAGGAUAUGGCAACGGCUACGAAAGUAGUUGUUGUUAGAAGGAACAUGAGGAUCACCCAUGUAUGAC |  |  | 38 | 101
23 | AUCUCGUCAGGAUAUCCUAGUAAUUGUUUCAUAUUUACGAUGGAGAAGGGACAUGAGGAUCACCCAUGUUGGUC |  |  | 64.4 | 144
24 | UGAUCGAGAGAUCUUAGAUUCUGGUAGGAUAUACAACAGUUGCGCUUUACAUGAGGAUCACCCAUGUAGAAGGACUAGAGUCUA |  |  | 7.55 | 8.78
